# According to ChEMBL document CHEMBL1137716, “Novel modifications in the series of O-(2-phthalimidoethyl)-N-substituted thiocarbamates and their ring-opened congeners as non-nucleoside HIV-1 reverse transcriptase inhibitors” (Eur J Med Chem, 2009):
# The source made the active and inactive calls. How the calls were made is not given here.
# Columns and labels:
# [1] = Cytotoxicity against mock-infected human MT4 cells by MTT assay; type: cell-based
# Outline: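 Mock-infected MT-4 cells, tested in parallel with the antiviral assay; viability read by MTT method; CC50 is the concentration lowering viability by 50%; mean of three separate experiments, triplicate variation under 10%.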
# [2] = system: Human immunodeficiency virus 1; assay: Antiviral activity against wild type HIV1 3B in human MT4 cells assessed as protection against viral induced cytopathogenicity by MTT assay; type: functional, organism-based; conditions: Human immunodeficiency virus 1, 3B
# Outline: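 MT-4 cells infected with HIV-1; 50% protection from virus-induced cytopathogenicity read by MTT method; EC50 in micromolar; mean of three separate experiments, triplicate samples varying under 10%.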
# [3] = Selectivity index, ratio of CC50 for human MT4 cells to EC50 for HIV1 3B; type: toxicity, cell-based; conditions: read-out: Ratio CC50/EC50
# Outline: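 Ratio of CC50 in mock-infected MT-4 cells to EC50 for protection from HIV-1 cytopathogenicity, both read by MTT method.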
# [4] = system: Human immunodeficiency virus 1; assay: Antiviral activity against HIV1 3B Y181C/K103N double mutant in human MT4 cells assessed as protection against viral induced cytopathogenicity by MTT assay; type: functional, organism-based
# Outline: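 MT-4 cells infected with HIV-1 carrying the NNRTI-resistance mutation were assayed for protection from virus-induced cytopathogenicity, read out as cell viability by MTT. EC50 is the compound concentration giving 50% protection. Values are means of three separate experiments, with variation among triplicate samples under 10%. Efavirenz served as the reference.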
SMILES,CC50 [1],EC50 [2],selectivity ratio [3],Activity [4]
CC(=O)c1ccc(NC(=S)OCCN2C(=O)c3ccc(C)cc3C2=O)cc1,> 100 µM,0.07 µM,> 1430,inactive
Cc1ccc2c(c1)C(=O)N(CCOC(=S)Nc1ccc(Cl)c(Cl)c1)C2=O,50 µM,0.2 µM,250,inactive
CCc1ccc(NC(=S)OCCN2C(=O)c3ccccc3C2=O)cc1,,0.08 µM,,
CCCCNC(=S)OCCN1C(=O)c2ccccc2C1=O,> 100 µM,7.2 µM,> 13.9,inactive
O=C1c2ccccc2C(=O)N1CCOC(=S)Nc1ccc(I)cc1,,0.02 µM,,
O=C1c2ccccc2C(=O)N1CCOC(=S)Nc1c(Cl)cccc1Cl,> 100 µM,21 µM,> 4.8,
O=C1c2ccccc2C(=O)N1CCOC(=S)Nc1ccc(Cl)c(Cl)c1,> 100 µM,0.2 µM,> 500,inactive
COc1ccc(C)cc1NC(=S)OCCNC(=O)c1ccccc1C(=O)O,> 100 µM,88 µM,> 1.1,
Cc1cccc(C)c1NC(=S)OCCN1C(=O)c2ccccc2C1=O,> 100 µM,75 µM,> 1.3,
COc1ccc(NC(=S)OCCN2C(=O)c3ccccc3C2=O)cc1,,0.03 µM,,
COc1ccc(NC(=S)OCCNC(=O)c2ccccc2C(=O)O)cc1OC,> 100 µM,16 µM,> 6.2,
Cc1ccc(NC(=S)OC[C@@H](C)NC(=O)c2ccccc2C(=O)O)cc1,> 100 µM,2.3 µM,> 43.5,inactive
O=C1c2ccccc2C(=O)N1CCOC(=S)Nc1ccccc1,,1.2 µM,,
CC(C)(C)c1ccc2c(c1)C(=O)N(CCOC(=S)Nc1ccc(Cl)cc1)C2=O,55 µM,1.2 µM,45.8,inactive
O=C1c2ccccc2C(=O)N1CCOC(=S)Nc1c(Cl)cc(Cl)cc1Cl,> 100 µM,10 µM,> 10,inactive
O=C(O)c1ccccc1C(=O)NCCOC(=S)Nc1ccc(Cl)c(Cl)c1Cl,> 100 µM,44 µM,> 2.3,inactive
Cc1ccc(NC(=S)OCCN2C(=O)c3ccccc3C2=O)c(C)c1,> 100 µM,6 µM,> 16.7,
O=C(O)c1ccccc1C(=O)NCCOC(=S)Nc1cc(F)ccc1F,> 100 µM,51 µM,> 2,inactive
N#Cc1ccc(NC(=S)OCCN2C(=O)c3ccccc3C2=O)cc1,,0.07 µM,,
COc1ccc(CCNC(=S)OCCNC(=O)c2ccccc2C(=O)O)cc1OC,100 µM,63 µM,1.6,inactive
O=C1c2ccccc2C(=O)N1CCOC(=S)Nc1c(F)cccc1F,> 100 µM,7 µM,> 14.3,inactive
O=C(O)c1ccccc1C(=O)NCCOC(=S)Nc1cc(F)cc(F)c1,> 100 µM,62 µM,> 1.6,inactive
O=C(O)c1ccccc1C(=O)NCCOC(=S)Nc1ccc(F)cc1F,> 100 µM,3.8 µM,> 26.3,inactive
CC(=O)c1ccc(NC(=S)OCCN2C(=O)c3ccccc3C2=O)cc1,,0.14 µM,,
Cc1ccc(NC(=S)OCCN2C(=O)c3ccc(C(C)(C)C)cc3C2=O)cc1,42 µM,1.5 µM,28,inactive
O=C1c2ccccc2C(=O)N1CCOC(=S)Nc1cccc(Cl)c1Cl,> 100 µM,30 µM,> 3.3,
Cc1ccc(NC(=S)OCCNC(=O)c2ccccc2C(=O)O)c(C)c1,> 100 µM,53 µM,> 1.9,

SMILES,CC50 [1],EC50 [2],selectivity ratio [3],Activity [4]
Cc1ccc(Cl)cc1NC(=S)OCCNC(=O)c1ccccc1C(=O)O,> 100 µM,30 µM,> 3.3,
C[C@@H](COC(=S)Nc1ccc(Cl)cc1)N1C(=O)c2ccccc2C1=O,84 µM,0.2 µM,420,inactive
Cc1cccc(Cl)c1NC(=S)OCCN1C(=O)c2ccccc2C1=O,> 100 µM,23 µM,> 4.3,
O=C1c2ccccc2C(=O)N1CCOC(=S)Nc1cc(F)ccc1F,> 100 µM,8 µM,> 12.5,inactive
Cc1cc(Br)ccc1NC(=S)OCCN1C(=O)c2ccccc2C1=O,> 100 µM,19 µM,> 5.3,
O=C1c2ccccc2C(=O)N1CCOC(=S)Nc1ccc(F)cc1,,0.1 µM,,
Cc1ccc(NC(=S)OCCN2C(=O)c3ccccc3C2=O)cc1,,0.02 µM,,
Cc1cc(Cl)ccc1NC(=S)OCCN1C(=O)c2ccccc2C1=O,> 100 µM,27 µM,> 3.7,
O=C1c2ccccc2C(=O)N1CCOC(=S)NC1CC1,> 100 µM,> 100 µM,,
O=C1c2ccccc2C(=O)N1CCOC(=S)Nc1ccc(Cl)c(C(F)(F)F)c1,84 µM,8 µM,10.5,
COc1ccc(Cl)cc1NC(=S)OCCN1C(=O)c2ccccc2C1=O,> 100 µM,48 µM,> 2.1,
O=C1c2ccccc2C(=O)N1CCOC(=S)Nc1ccc(Cl)cc1Cl,> 100 µM,> 100 µM,,
Cc1ccc2c(c1)C(=O)N(CCOC(=S)Nc1ccc(Cl)cc1)C2=O,,0.025 µM,,
O=C1c2ccccc2C(=O)N1CCOC(=S)NCc1ccco1,> 100 µM,> 100 µM,,inactive
O=C1c2ccccc2C(=O)N1CCOC(=S)Nc1ccc(Br)cc1,,0.03 µM,,
O=C1c2ccccc2C(=O)N1CCOC(=S)Nc1cc(Cl)cc(Cl)c1,> 100 µM,12 µM,> 8,
O=C1c2ccccc2C(=O)N1CCOC(=S)Nc1ccc([N+](=O)[O-])cc1Cl,> 100 µM,> 100 µM,,
CC(COC(=S)Nc1ccc(Cl)cc1)N1C(=O)c2ccccc2C1=O (racemic),,0.05 µM,,
C=CCNC(=S)OCCN1C(=O)c2ccccc2C1=O,> 100 µM,> 100 µM,,
O=C1c2ccccc2C(=O)N1CCOC(=S)Nc1ccc(Cl)cc1,,0.04 µM,,
O=C1c2ccccc2C(=O)N1CCOC(=S)Nc1cc(Cl)ccc1Cl,> 100 µM,42 µM,> 2.4,
O=C1c2ccccc2C(=O)N1CCOC(=S)NCc1ccccc1,> 100 µM,26 µM,> 3.8,
Cc1ccc(Cl)cc1NC(=S)OCCN1C(=O)c2ccccc2C1=O,> 100 µM,> 100 µM,,
Cc1ccc(NC(=S)OCCNC(=O)c2ccccc2C(=O)O)cc1Cl,> 100 µM,4.3 µM,> 23.2,
O=C1c2ccccc2C(=O)N1CCOC(=S)NC1CCCCCCC1,> 100 µM,0.6 µM,> 167,
O=C1c2ccccc2C(=O)N1CCOC(=S)NC1CCCC1,> 100 µM,11 µM,> 9.1,
Cc1cc(C)cc(NC(=S)OCCN2C(=O)c3ccccc3C2=O)c1,> 100 µM,4 µM,> 25,
